Consider 14 molecules from PubChem BioAssay.

Assay [1] is described as follows: inhibitors of TNFa-induced NFkB p65 translocation, primary screen, imaging, HUVEC, MLSMR starter and 10KST1 sets (AID 438;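 active = inhibition above 20% together with a positive visual image hit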;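 note: compound added about 3h40 before a 20 min TNFalpha stimulation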;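 for inhibition: signal is the nuclear over cytoplasmic p65 intensity ratio per well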). The conditions noted are these: HUVEC TNFa-induced p65 nuclear translocation; cell count: measured here: nuclei count (cytotoxicity indicator), at 2.08 µM; inhibition: at 2 µM, stronger effect = higher value, 0% TNFa-plus-vehicle, 100% no-TNFa wells.
The nature of assay [2]: reduction of polyQ htt aggregates in cells – imaging, exon1htt(103Q)mCFP cells, high-content imaging, primary screen (AID 483;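 active = visual image review flags a hit and inhibition of aggregation exceeds 20%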;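 note: compound exposure lasted 3 days before fixation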;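 for nuclei count: percent of the per-plate median nuclei count of sample wells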). As to conditions: exon1htt(103Q)mCFP cell line, aggregate imaging, at 2 µM; inhibition of aggregation: stronger effect = higher value; nuclei count: measured here: cell count, toxicity.
Assay [3] is described as follows: endothelial E-selectin expression blockers – imaging, HUVEC, immunofluorescence, MLSMR starter and 10KST1 sets, primary screen (AID 487;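 active = visually confirmed hit in the image check and inhibition above 20%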;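 for inhibition: signal is fraction of cell area covered by stained E-selectin grains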;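 for nuclei count: 100% = median nuclei count of all wells on the same plate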). The conditions noted are these: HUVEC TNFalpha-induced E-selectin immunofluorescence imaging, at 2 µM; inhibition: stronger effect = higher value; nuclei count: measured here: cell number, toxicity.
Assay [4] deals with Voltage-gated potassium channel subunit beta-2 (Rattus norvegicus) (UniProt P62483). Briefly: inhibitors of rat Kvbeta2 reductase activity – biochemical, NADPH fluorescence, primary screen (AID 622;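 active = fluorescence slope higher than the sample average by over 3 SD, cut at about -0.22 in these data, passing the limit was not always enough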;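 note: slope of raw intensity against log time taken from 70 to 1610 s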). The conditions noted are these: recombinant KvBeta, 4-cyanobenzaldehyde reduction, at 10 µM, stronger effect = higher value.
Chain of Voltage-gated potassium channel subunit beta-2 (Rattus norvegicus) (P62483 whole entry, looked up): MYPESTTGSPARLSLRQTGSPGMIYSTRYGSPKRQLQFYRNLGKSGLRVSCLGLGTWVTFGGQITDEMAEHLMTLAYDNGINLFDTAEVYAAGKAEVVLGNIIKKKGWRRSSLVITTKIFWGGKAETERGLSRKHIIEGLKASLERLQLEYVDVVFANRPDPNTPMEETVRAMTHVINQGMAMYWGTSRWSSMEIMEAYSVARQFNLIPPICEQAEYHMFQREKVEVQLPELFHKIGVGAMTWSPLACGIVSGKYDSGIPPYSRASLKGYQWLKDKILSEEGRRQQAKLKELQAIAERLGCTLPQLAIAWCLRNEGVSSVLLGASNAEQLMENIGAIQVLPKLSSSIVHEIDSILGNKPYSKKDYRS
Assay [5] has the same target. Kind of assay: enhancers of rat Kvbeta2 NADPH turnover – biochemical, NADPH fluorescence, primary screen (AID 623;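 active = NADPH fluorescence slope more negative than the mean of all samples by about 3 SD, 99.7% confidence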;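 note: fluorescence intensity change per second fitted from 20 to 320 s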). As to conditions: Recombinant KvBeta, NADPH fluorescence decrease slope, 10 min; at 10 µM; stronger effect = lower value.
The target of assay [6] is Muscarinic acetylcholine receptor M4 (Homo sapiens) (UniProt P08173). Briefly: M4-linked GIRK flux change, two-sided – cell-based, HEK293 M4/GIRK, thallium flux, BTC-AM, M4 allosteric agonist project, primary screen (AID 625;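 active = fluorescence slope after compound addition differing from the mean of all tested samples at 99.7% confidence, mostly higher but some lower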;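 note: thallium influx through GIRK channels coupled to M4 in HEK293 cells with BTC-AM dye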). As to conditions: at 10 µM, actives lie on both sides. The procedure, abridged: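 Material: HEK293 cells with M4 receptor and GIRK channels; Times: cells overnight at 37 °C, BTC-AM loading 1 h, reads 2 min total; Technique: kinetic BTC-AM fluorescence sampled at 1 Hz, 10 s pre-addition baseline; Read-out basis: slope over 15–24 s of trace normalized to starting intensity; Controls: carbachol positive, DMSO negative.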
Chain of Muscarinic acetylcholine receptor M4 (Homo sapiens) (P08173 whole entry, looked up): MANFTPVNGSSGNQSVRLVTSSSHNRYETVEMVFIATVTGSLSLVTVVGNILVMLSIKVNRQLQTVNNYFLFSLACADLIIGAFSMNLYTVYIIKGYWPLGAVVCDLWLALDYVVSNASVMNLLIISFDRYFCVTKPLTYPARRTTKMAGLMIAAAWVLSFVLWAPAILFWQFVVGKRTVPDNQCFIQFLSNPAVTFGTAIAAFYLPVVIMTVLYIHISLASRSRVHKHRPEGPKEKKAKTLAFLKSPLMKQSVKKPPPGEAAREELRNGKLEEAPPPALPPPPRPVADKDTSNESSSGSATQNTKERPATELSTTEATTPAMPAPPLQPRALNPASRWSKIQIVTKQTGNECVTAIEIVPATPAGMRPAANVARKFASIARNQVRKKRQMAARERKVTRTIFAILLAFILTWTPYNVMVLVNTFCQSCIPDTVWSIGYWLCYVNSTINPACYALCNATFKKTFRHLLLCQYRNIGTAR

Assay [7] can be described thus: blockers of RIG-like receptor reporter activation – cell-based, Sendai virus stimulus, luciferase, 10K MLSCN set, TLR/RLR signaling modifier project, primary screen (AID 602276).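 Note: firefly luciferase from ISG56 promoter only with Renilla not read in this screen; 0% = Sendai virus plus DMSO and 100% = medium plus DMSO without virus.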 As to conditions: HEK293 RL24 IRF3 luciferase reporter, at 10 µM, stronger effect = higher value. On the technique in general: A reporter such as luciferase makes a cellular process visible.
A short description of assay [8]: TLR3 IRF3 reporter activation blockers – cell-based, poly I:C stimulus, luciferase, 10K MLSCN set, primary screen (AID 602277;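 active = inhibition of the reporter signal at or above 50%; inactive = inhibition below 50%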). As to conditions: HEK293-TLR3 RL24 IRF3 luciferase reporter, at 10 µM, stronger effect = higher value.

The structures appear in SMILES notation. Active and inactive are the calls of the source.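 Rule for the calls, unless noted: active = inhibition at or above 50% at 10 µM; inactive = inhibition below 50%.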

For orientation: inhibition means the drop in the measured response relative to a control, in per cent. Turning to `N=c1sc2ccccc2n1-c1ccccc1`, the cell count in assay [1] is 402. For the same molecule, the inhibition in assay [1] was 10.9% (inactive); in assay [3] it was -469% (inactive); in assay [7] it was 15.3% (inactive); in assay [8], 14.4% (inactive). For the same molecule, in assay [2], the inhibition of aggregation was 14.5% (inactive). Further, the nuclei count turned out to be 96.6% in assay [2] and 114% in assay [3]. In addition, the figures for the fluorescence slope in assay [4] and in assay [6] were -0.583 (inactive) and 0.00638 (inactive), respectively. The NADPH fluorescence slope in assay [5] was -1.3e-05 (inactive).
As to `O=C(COc1nnnc2ccccc12)N1CCCc2ccccc21`, the cell count in assay [1] was 327. The inhibition was 0.2% (inactive) in assay [1], -50.4% (inactive) in assay [3], 8.08% (inactive) in assay [7] and 16.5% (inactive) in assay [8]. The inhibition of aggregation in assay [2] is -10.1% (inactive). The figures for the nuclei count in assay [2] and in assay [3] were 106% and 130%, respectively. The fluorescence slope was -0.43 (inactive) in assay [4] and 0.00597 (inactive) in assay [6]. Further, in assay [5], the NADPH fluorescence slope was -7.5e-05 (inactive).
As to `COC(=O)Nc1ccc(C)cc1NC(=O)OC`, the cell count in assay [1] was determined as 624. Further, the inhibition in assay [1] was -20.8% (inactive); in assay [3], 16% (inactive); in assay [7], -9.05% (inactive); in assay [8], -6.68% (inactive). Besides, the inhibition of aggregation in assay [2] was -13.1% (inactive). Moreover, the nuclei count amounted to 98.6% in assay [2] and 86.5% in assay [3]. The figures for the fluorescence slope in assay [4] and in assay [6] were -0.574 (inactive) and 0.00692 (inactive), respectively. In addition, in assay [5], the NADPH fluorescence slope was 2.5e-05 (inactive).
Turning to `COC(=O)c1cc(NS(=O)(=O)c2ccc3c(c2)CCC(=O)N3)cc(C(=O)OC)c1`, in assay [1], the cell count came to 384. Moreover, the inhibition was -2.9% (inactive) in assay [1], -255% (inactive) in assay [3], -11.6% (inactive) in assay [7] and 79.6% (active) in assay [8]. For the same molecule, the inhibition of aggregation in assay [2] is -24.1% (inactive). For the same molecule, the nuclei count in assay [2] came out at 108%; in assay [3], 115%. The fluorescence slope in assay [4] was -0.464 (inactive); in assay [6], 0.00663 (inactive). Further, the NADPH fluorescence slope in assay [5] is 2.6e-05 (inactive).
For the molecule `CC(=O)Nc1ccn(-c2ccccc2)n1`, the cell count in assay [1] stood at 595. Besides, the inhibition in assay [1] is 1.8% (inactive); in assay [3], -113% (inactive); in assay [7], -39.2% (inactive); in assay [8] it was -34.3% (inactive). Moreover, the inhibition of aggregation in assay [2] was -0.5% (inactive). In addition, the values for the nuclei count in assay [2] and in assay [3] were 108% and 136%, respectively. Further, the fluorescence slope is -0.584 (inactive) in assay [4] and 0.00818 (inactive) in assay [6]. In addition, the NADPH fluorescence slope in assay [5] was -9.6e-06 (inactive).
`Cc1ccc(-n2c(=O)[nH]c3c(C(N)=O)nc(CC(C)C)nc32)cc1`: in assay [1], the cell count stood at 297. The inhibition in assay [1] is 37.7% (active); in assay [3] it was 6.3% (inactive); in assay [7], -2.4% (inactive); in assay [8] it was 8.27% (inactive). In assay [2], the inhibition of aggregation was 9.5% (inactive). Also, the nuclei count in assay [2] came to 92.3%; in assay [3], 98.1%. Further, the fluorescence slope in assay [4] is -0.536 (inactive); in assay [6], 0.00328 (inactive). The NADPH fluorescence slope in assay [5] is -0.000117 (inactive).
`C=CCN1C(=O)/C(=C2\SC(N3CCOCC3)=NC2=O)c2cc(Br)ccc21`: the cell count in assay [1] is 418. The inhibition in assay [1] was 3.5% (inactive); in assay [3] it was -76% (inactive); in assay [7], -11.1% (inactive); in assay [8], -37.3% (inactive). For the same molecule, the inhibition of aggregation in assay [2] is 22.3% (inactive). In addition, the nuclei count worked out at 100% in assay [2] and 86.1% in assay [3]. Besides, the fluorescence slope in assay [4] is -0.519 (inactive); in assay [6], 0.00286 (inactive). Besides, the NADPH fluorescence slope in assay [5] is -8.4e-05 (inactive).
`COc1cc(C2C(C#N)=C(N)OC3=C2C(=O)CCC3)ccc1OC(=O)N1CCOCC1` (centres undefined): the cell count in assay [1] is 503. Further, the inhibition in assay [1] is -34.2% (inactive); in assay [3], -20.8% (inactive); in assay [7] it was 8.74% (inactive); in assay [8], 6.55% (inactive). In assay [2], the inhibition of aggregation was -16.1% (inactive). Also, the nuclei count in assay [2] came out at 93.7%; in assay [3] it was 101%. Also, the fluorescence slope in assay [4] is -0.37 (inactive); in assay [6], 0.00858 (inactive). Also, the NADPH fluorescence slope in assay [5] was -7.7e-05 (inactive).
Consider `Cc1ccccc1NC(=O)C1Cc2ccccc2C(=O)O1` (centres undefined), for which the cell count in assay [1] amounted to 193. The inhibition is -5.8% (inactive) in assay [1], 20.2% (inactive) in assay [3], -9.01% (inactive) in assay [7] and -31.6% (inactive) in assay [8]. Also, the inhibition of aggregation in assay [2] is -4.8% (inactive). In addition, the nuclei count in assay [2] was found to be 76.3%; in assay [3], 79.8%. For the same molecule, the fluorescence slope is -0.529 (inactive) in assay [4] and 0.00563 (inactive) in assay [6]. Further, the NADPH fluorescence slope in assay [5] was -3.3e-05 (inactive).
`O=C(CN1CCOCC1)N1CCN(C(=O)CN2CCOCC2)CC1`: the cell count in assay [1] was 557. Besides, the inhibition in assay [1] is -51% (inactive); in assay [3] it was -63.9% (inactive); in assay [7], 12.4% (inactive); in assay [8], 17.7% (inactive). In addition, in assay [2], the inhibition of aggregation is -14% (inactive). The nuclei count in assay [2] and in assay [3] was 120% throughout. The results for the fluorescence slope in assay [4] and in assay [6] were -0.468 (inactive) and 0.00604 (inactive), respectively. Also, the NADPH fluorescence slope in assay [5] was 9.6e-05 (inactive).
On to `O=C(Nc1ccc(S(=O)(=O)NC2CCCC2)cc1)c1cnccn1`, for which the cell count in assay [1] is 288. In addition, the inhibition in assay [1] was 1.5% (inactive); in assay [3], -54% (inactive); in assay [7], 10.3% (inactive); in assay [8], 11.7% (inactive). The inhibition of aggregation in assay [2] is 0.6% (inactive). The nuclei count in assay [2] came out at 97.1%; in assay [3], 117%. In addition, the results for the fluorescence slope in assay [4] and in assay [6] were -0.543 (inactive) and 0.00448 (inactive), respectively. For the same molecule, in assay [5], the NADPH fluorescence slope is -1.1e-05 (inactive).
For `O=C(COc1ccccc1)NCCSCc1ccco1`, the cell count in assay [1] stood at 599. Also, the inhibition was -59.2% (inactive) in assay [1], -71.2% (inactive) in assay [3], -1.72% (inactive) in assay [7] and -10.5% (inactive) in assay [8]. The inhibition of aggregation in assay [2] was -13.8% (inactive). The results for the nuclei count in assay [2] and in assay [3] were 115% and 116%, respectively. Moreover, the fluorescence slope in assay [4] was -0.271 (inactive); in assay [6] it was 0.00726 (inactive). Further, the NADPH fluorescence slope in assay [5] was -2e-05 (inactive).
With `COc1cc(C2C3=C(CC(C)(C)CC3=O)Nc3c2c(=O)[nH]c(=O)n3Cc2ccccc2)ccc1O` (centres undefined), in assay [1], the cell count is 271. In addition, the inhibition in assay [1] is 15% (inactive); in assay [3], -45.4% (inactive); in assay [7], 9.34% (inactive); in assay [8], 5.06% (inactive). Also, in assay [2], the inhibition of aggregation was -4.8% (inactive). The nuclei count came out at 104% in assay [2] and 114% in assay [3]. For the same molecule, the fluorescence slope is -0.463 (inactive) in assay [4] and 0.00547 (inactive) in assay [6]. For the same molecule, the NADPH fluorescence slope in assay [5] was -8e-05 (inactive).
Consider `CCOC(=O)c1cccc(NC(=O)Cn2cnc3c2c(=O)n(C)c(=O)n3C)c1`, for which, in assay [1], the cell count is 467. The inhibition was 10.1% (inactive) in assay [1], 2.2% (inactive) in assay [3], -6.03% (inactive) in assay [7] and -6.74% (inactive) in assay [8]. The inhibition of aggregation in assay [2] was 2.8% (inactive). The nuclei count in assay [2] is 123%; in assay [3] it was 114%. For the same molecule, the fluorescence slope was -0.261 (inactive) in assay [4] and 0.00582 (inactive) in assay [6]. The NADPH fluorescence slope in assay [5] is -7e-06 (inactive).
